Assay results from ChEMBL document CHEMBL3994616, “Rational design, synthesis, and evaluation of novel 2,4-Chloro- and Hydroxy-Substituted diphenyl Benzofuro[3,2-b]Pyridines: Non-intercalative catalytic topoisomerase I and II dual inhibitor” (Eur J Med Chem, 2017).
Where a name gives a salt, the structure may show the parent alone. Activity calls are given as the source filed them. No cut-off for these calls is given here.

Columns and labels:
[1] = target: DNA topoisomerase 2-alpha (Homo sapiens) (UniProt P11388); experiment: Inhibition of human recombinant topoisomerase-2alpha-mediated relaxation of supercoiled pBR322 DNA at 100 uM after 30 mins by ethidium bromide staining based agarose gel electrophoresis method relative to control
Chain of DNA topoisomerase 2-alpha (Homo sapiens) (P11388 whole entry): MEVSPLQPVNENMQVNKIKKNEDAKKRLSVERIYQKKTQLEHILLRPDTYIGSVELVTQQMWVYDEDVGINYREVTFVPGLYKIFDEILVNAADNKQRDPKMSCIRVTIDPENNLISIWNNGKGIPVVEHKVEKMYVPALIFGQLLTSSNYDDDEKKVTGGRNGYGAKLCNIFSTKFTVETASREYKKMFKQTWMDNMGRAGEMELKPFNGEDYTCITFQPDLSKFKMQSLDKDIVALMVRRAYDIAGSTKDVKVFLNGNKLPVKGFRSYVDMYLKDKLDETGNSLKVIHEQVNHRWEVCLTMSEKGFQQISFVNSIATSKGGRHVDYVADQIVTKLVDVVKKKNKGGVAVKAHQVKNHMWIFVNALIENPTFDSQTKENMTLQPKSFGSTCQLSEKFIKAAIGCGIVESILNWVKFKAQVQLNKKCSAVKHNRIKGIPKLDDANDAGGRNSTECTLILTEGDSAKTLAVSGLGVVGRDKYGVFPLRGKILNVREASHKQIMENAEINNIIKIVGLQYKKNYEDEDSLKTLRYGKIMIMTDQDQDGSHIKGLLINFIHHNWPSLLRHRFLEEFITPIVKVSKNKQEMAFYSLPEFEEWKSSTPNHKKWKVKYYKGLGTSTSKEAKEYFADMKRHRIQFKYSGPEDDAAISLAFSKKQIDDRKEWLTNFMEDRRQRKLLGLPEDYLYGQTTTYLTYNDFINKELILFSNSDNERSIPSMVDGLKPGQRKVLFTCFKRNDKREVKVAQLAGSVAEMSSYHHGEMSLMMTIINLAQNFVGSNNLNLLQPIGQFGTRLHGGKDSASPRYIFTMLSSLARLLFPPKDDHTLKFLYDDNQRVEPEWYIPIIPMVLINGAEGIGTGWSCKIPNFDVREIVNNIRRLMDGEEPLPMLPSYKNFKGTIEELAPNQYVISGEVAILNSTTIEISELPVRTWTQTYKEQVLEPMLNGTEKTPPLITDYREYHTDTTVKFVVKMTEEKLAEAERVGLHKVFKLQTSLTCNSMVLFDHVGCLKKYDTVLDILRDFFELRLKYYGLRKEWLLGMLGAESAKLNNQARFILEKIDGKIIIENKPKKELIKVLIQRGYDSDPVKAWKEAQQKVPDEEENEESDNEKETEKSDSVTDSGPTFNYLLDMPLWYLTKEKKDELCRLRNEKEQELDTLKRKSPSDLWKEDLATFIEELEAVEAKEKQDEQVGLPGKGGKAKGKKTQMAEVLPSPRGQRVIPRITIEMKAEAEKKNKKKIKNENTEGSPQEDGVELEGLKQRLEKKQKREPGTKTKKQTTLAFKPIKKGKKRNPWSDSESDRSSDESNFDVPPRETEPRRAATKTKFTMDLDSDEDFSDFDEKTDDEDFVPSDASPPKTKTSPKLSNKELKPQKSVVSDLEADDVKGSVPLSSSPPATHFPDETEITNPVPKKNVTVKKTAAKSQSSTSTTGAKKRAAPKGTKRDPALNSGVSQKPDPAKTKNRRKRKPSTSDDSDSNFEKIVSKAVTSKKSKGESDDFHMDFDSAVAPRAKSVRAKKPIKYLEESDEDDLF

[2] = tested on: T47D; experiment: Antiproliferative activity against human T47D cells after 72 hrs by CCK8 assay; format: functional, cell-based
Procedure, shortened: (§1)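 Cells seeded at 2-4 x 10⁴ per well, cultured overnight in medium with 10% FBS at 37 °C, 5% CO₂, then serum-starved 4 h. Graded compound concentrations added for 72 h, CCK-8 added for a further 4 h, absorbance read at 450 nm. IC50 from a four-parameter logistic fit. Results come from three experiments, each in triplicate.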

[3] = tested on: HCT-15; experiment: Antiproliferative activity against human HCT15 cells after 72 hrs by CCK8 assay; format: functional, cell-based; details: HCT-15, 72 h; procedure, shortened: as §1
[4] = tested on: HeLa; experiment: Antiproliferative activity against human HeLa cells after 72 hrs by CCK8 assay; format: functional, cell-based
[5] = tested on: HCT-15; experiment: Potency index, ratio of etoposide IC50 to compound IC50 for human HCT15 cells; format: functional
[6] = tested on: HCT-15; experiment: Potency index, ratio of camptothecin IC50 to compound IC50 for human HCT15 cells; format: functional
[7] = tested on: HCT-15; experiment: Potency index, ratio of adriamycin IC50 to compound IC50 for human HCT15 cells; format: functional
[8] = target: DNA topoisomerase 2-alpha (Homo sapiens) (UniProt P11388); experiment: Poison activity at human recombinant topoisomerase 2 alpha assessed as stabilization of enzyme-DNA cleavable complex by measuring formation of linear DNA at 100 to 500 uM using supercoiled pBR322 DNA after 30 mins by ethidium bromide staining based agarose gel electrophoresis method
Procedure, shortened: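 250 ng supercoiled pBR322 preincubated with 3 units human topo II for 10 min in topo II relaxation buffer. Compound then added at 100 or 500 µM and incubated 30 min more at 37 °C. SDS stop, proteinase K 0.25 mg/mL at 45 °C for 30 min. Run on 1% agarose with EtBr at 30 V for 6 h, linear DNA band scored.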

[9] = target: T1, Topoisomerase I/II (Homo sapiens) (UniProt P11387+P11388); experiment: Inhibition of topoisomerase-1/topoisomerase-2 in human HCT15 cell nuclear extract at 100 uM preincubated for 24 hrs followed by supercoiled pBR322 DNA addition measured after 20 mins by ethidium bromide staining based agarose gel electrophoresis method relative to control; format: protein assay
T1 sequence (P11387 whole entry, looked up): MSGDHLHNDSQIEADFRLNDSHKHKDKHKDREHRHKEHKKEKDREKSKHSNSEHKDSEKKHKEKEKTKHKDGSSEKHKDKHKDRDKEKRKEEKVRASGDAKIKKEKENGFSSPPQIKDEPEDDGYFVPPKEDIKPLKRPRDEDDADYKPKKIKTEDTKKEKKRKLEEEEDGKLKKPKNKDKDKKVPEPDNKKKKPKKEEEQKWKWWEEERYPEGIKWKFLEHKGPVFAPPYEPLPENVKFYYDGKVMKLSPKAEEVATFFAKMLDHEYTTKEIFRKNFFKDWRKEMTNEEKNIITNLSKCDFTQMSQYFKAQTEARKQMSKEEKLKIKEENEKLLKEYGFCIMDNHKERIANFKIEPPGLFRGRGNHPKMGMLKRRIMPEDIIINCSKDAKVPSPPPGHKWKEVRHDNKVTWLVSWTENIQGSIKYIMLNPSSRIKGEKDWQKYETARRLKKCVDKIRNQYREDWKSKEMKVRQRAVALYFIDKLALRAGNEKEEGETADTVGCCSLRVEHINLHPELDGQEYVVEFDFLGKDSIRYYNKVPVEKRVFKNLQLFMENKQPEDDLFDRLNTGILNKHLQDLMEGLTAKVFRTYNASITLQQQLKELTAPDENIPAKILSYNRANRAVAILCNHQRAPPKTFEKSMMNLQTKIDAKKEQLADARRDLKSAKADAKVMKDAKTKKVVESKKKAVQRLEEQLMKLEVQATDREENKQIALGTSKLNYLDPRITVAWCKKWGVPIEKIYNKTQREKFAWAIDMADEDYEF
T1 sequence (P11388 whole entry, looked up): as the sequence (P11388 whole entry) above
Procedure, shortened: (§2)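 HCT15 cells treated 24 h at 25, 50 or 100 µM, then nuclear fractions prepared. Nuclear extract incubated with 100 ng pBR322 at 37 °C to read relaxation by endogenous topo I/II. Products run on 1.0% agarose at 50 V for 50 min in TAE, EtBr-stained, UV-visualized. Inhibition percent averaged over three experiments.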

[10] = target: T1, Topoisomerase I/II (Homo sapiens); experiment: Inhibition of topoisomerase-1/topoisomerase-2 in human HCT15 cell nuclear extract preincubated for 24 hrs followed by supercoiled pBR322 DNA addition measured after 20 mins by ethidium bromide staining based agarose gel electrophoresis method; format: protein assay; procedure, shortened: as §2
[11] = target: T1, Topoisomerase I/II (Homo sapiens); experiment: Inhibition of topoisomerase-1/topoisomerase-2 in human HCT15 cell nuclear extract at 50 uM preincubated for 24 hrs followed by supercoiled pBR322 DNA addition measured after 20 mins by ethidium bromide staining based agarose gel electrophoresis method relative to control; format: protein assay; procedure, shortened: as §2
[12] = tested on: HCT-15; experiment: Induction of apoptosis in human HCT15 cells assessed as decrease in Bcl2 level after 24 hrs by Western blot method; format: functional, cell-based
Procedure, shortened: (§3)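 HCT15 cells grown to 80% confluency, then treated 24 h at […]. Lysis buffer: Tris/NaCl/1% Triton X-100 with protease inhibitors. 60 µg protein run on 12% SDS-PAGE and transferred to PVDF. Blocked in 5% milk/TBST, primary antibodies 1:1000 for 2-3 h, HRP anti-rabbit 1:2000 for 2 h, ECL detection.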

[13] = tested on: HCT-15; experiment: Induction of apoptosis in human HCT15 cells assessed as increase in cleaved PARP level after 24 hrs by Western blot method; format: functional, cell-based; procedure, shortened: as §3
[14] = tested on: HCT-15; experiment: Induction of DNA damage in human HCT15 cells assessed as increase in gammaH2AX level at 30 uM after 24 hrs by Western blot method; format: functional, cell-based
Procedure, shortened: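 HCT15 cells exposed to 30 µM for 24 h, then lysed. 60 µg protein per sample run on 12% SDS-PAGE, and γ-H2AX detected by western blot.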

[15] = target: T1, Topoisomerase I/II (Homo sapiens); experiment: Inhibition of topoisomerase-1/topoisomerase-2 in human HCT15 cell nuclear extract at 25 uM preincubated for 24 hrs followed by supercoiled pBR322 DNA addition measured after 20 mins by ethidium bromide staining based agarose gel electrophoresis method relative to control; format: protein assay; procedure, shortened: as §2
[16] = tested on: HCT-15; experiment: Induction of DNA damage in human HCT15 cells assessed as comet tail formation at 30 uM after 24 hrs using SYBRGreen stain by electrophoresis based fluorescence microscopic method (reference value: 3 +/- 1.1%); format: functional
[17] = target: DNA topoisomerase 2-alpha (Homo sapiens) (UniProt P11388); experiment: Inhibition of human topoisomerase-2 alpha-mediated kinetoplast DNA decatenation after 30 mins by ethidium bromide staining based agarose gel electrophoresis
Procedure, shortened: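 75 ng kDNA in 50 mM Tris-HCl pH 8.0, 120 mM KCl, 10 mM MgCl₂, 0.5 mM DTT, 0.5 mM ATP, 30 µg/mL BSA. Compound added at 250 or 500 µM final, reaction started with 3 units topo II, 10 µL, 30 min at 37 °C. Stopped with SDS/ficoll/dye, proteinase K 0.25 mg/mL for 30 min. Run on 1.2% agarose containing EtBr.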

[18] = target: DNA topoisomerase 2-alpha (Homo sapiens) (UniProt P11388); experiment: Poison activity at human recombinant topoisomerase 2 in human HCT15 cells assessed as […] at 50 uM after 2 hrs by Western blot method; format: cell-based
[19] = tested on: HCT-15; experiment: Induction of apoptosis in human HCT15 cells assessed as increase in Bax level after 24 hrs by Western blot method; format: functional, cell-based; procedure, shortened: as §3
[20] = organism: Bos taurus; experiment: Induction of calf thymus DNA intercalation assessed as inhibition of ethidium bromide binding to DNA up to 40 uM after 30 mins by fluorescence assay
Procedure, shortened: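 Calf thymus DNA ([…]) premixed with EtBr ([…]) in 10 mM Tris, pH 7.2, for 30 min at room temperature. Compound added at increasing concentrations […], with 1% DMSO final in all wells including control. Incubated 30 min more with shaking. Fluorescence excited at 471 nm, emission collected 500-700 nm.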

[21] = tested on: HCT-15; experiment: Induction of DNA damage in human HCT15 cells assessed as comet tail formation at 10 uM after 24 hrs using SYBRGreen stain by electrophoresis based fluorescence microscopic method (reference value: 3 +/- 1.1%); format: functional
[22] = target: DNA topoisomerase 2-alpha (Homo sapiens) (UniProt P11388); details: 250 uM
[23] = organism: Bos taurus; experiment: Induction of calf thymus DNA intercalation assessed as inhibition of ethidium bromide binding to DNA after 30 mins by fluorescence assay
Procedure, shortened: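 Calf thymus DNA ([…]) premixed with EtBr ([…]) in 10 mM Tris buffer pH 7.2, 30 min at room temperature with shaking. Compound then added at increasing concentrations […], final DMSO 1% (vehicle for untreated control), further 30 min at room temperature. EtBr fluorescence read at 471 nm excitation, emission spectrum collected 500–700 nm.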

| Compound | inhibition [1] | IC50 [2] | IC50 [3] | IC50 [4] | other results |
| --- | --- | --- | --- | --- | --- |
| Oc1ccccc1-c1cc(-c2ccccc2Cl)c2oc3ccccc3c2n1 | 58.2% | 3 µM | 0.3 µM | 10.9 µM | – |
| Oc1ccccc1-c1cc(-c2cccc(Cl)c2)nc2c1oc1ccccc12 | 84% | 0.4 µM | 0.01 µM | 5.2 µM | Ratio IC50 [5]: 540; Ratio IC50 [6]: 60; Ratio IC50 [7]: 100 |
| Oc1ccc(-c2cc(-c3ccccc3Cl)c3oc4ccccc4c3n2)cc1 | 52.7% | 0.8 µM | 46.2 µM | 15.9 µM | – |
| Oc1ccc(-c2cc(-c3cccc(Cl)c3)c3oc4ccccc4c3n2)cc1 | 4.9% | > 50 µM | 5.9 µM | > 50 µM | – |
| Oc1cccc(-c2cc(-c3ccccc3Cl)c3oc4ccccc4c3n2)c1 | 60.2% | 0.1 µM | 1.4 µM | 4.3 µM | – |
| Oc1ccc(-c2cc(-c3ccc(Cl)cc3)nc3c2oc2ccccc23)cc1 | 100% | 5.9 µM | 0.2 µM | 4.3 µM | Activity [8]: inactive; inhibition [9]: 58.4%; inhibition [10]: Dose-dependent effect; inhibition [11]: 45.5%; Activity [12]: Dose-dependent effect; Activity [13]: Dose-dependent effect; Activity [14]: inactive; inhibition [15]: 38.2%; Activity [16]: 6.3%; inhibition [17]: Dose-dependent effect; Activity [18]: inactive; Activity [19]: Dose-dependent effect; inhibition [20]: inactive |
| CC[C@@]1(O)C(=O)OCc2c1cc1n(c2=O)Cc2cc3ccccc3nc2-1 [CAMPTOTHECIN] | – | 2.1 µM | 0.6 µM | 0.09 µM | inhibition [11]: 80.5%; inhibition [15]: 74.6% |
| Oc1cccc(-c2cc(-c3cccc(Cl)c3)c3oc4ccccc4c3n2)c1 | 35% | 1.2 µM | 5.9 µM | 6.4 µM | – |
| C[C@@H](CN1CC(=O)NC(=O)C1)N1CC(=O)NC(=O)C1 [DEXRAZOXANE] | – | – | – | – | Activity [14]: inactive; Activity [16]: 5.5% |
| Oc1ccc(-c2cc(-c3ccccc3Cl)nc3c2oc2ccccc23)cc1 | 92.8% | 6.1 µM | 0.4 µM | 3.9 µM | – |
| COc1cc([C@@H]2c3cc4c(cc3[C@@H](O[C@@H]3O[C@@H]5CO[C@@H](C)O[C@H]5[C@H](O)[C@H]3O)[C@H]3COC(=O)[C@H]23)OCO4)cc(OC)c1O [ETOPOSIDE] | – | 7 µM | 5.4 µM | 9.1 µM | inhibition [11]: 60.9%; Activity [21]: 46.3%; Activity [14]: Active; inhibition [15]: 36.1%; Activity [16]: 65.5%; inhibition [22]: Active; Activity [18]: Active |
| Oc1ccc(-c2cc(-c3ccc(Cl)cc3)c3oc4ccccc4c3n2)cc1 | 65.6% | 11.6 µM | 21.3 µM | 11.8 µM | – |
| Oc1ccccc1-c1cc(-c2ccc(Cl)cc2)nc2c1oc1ccccc12 | 86.7% | > 50 µM | > 50 µM | 9.5 µM | – |
| Oc1cccc(-c2cc(-c3cccc(Cl)c3)nc3c2oc2ccccc23)c1 | 85.4% | 1.4 µM | 0.4 µM | 4.3 µM | – |
| Cc1c2ccncc2c(C)c2c1[nH]c1ccccc12 | – | – | – | – | inhibition [22]: Active |
| COc1cccc2c1C(=O)c1c(O)c3c(c(O)c1C2=O)C[C@@](O)(C(=O)CO)C[C@@H]3O[C@H]1C[C@H](N)[C@H](O)[C@H](C)O1 [DOXORUBICIN HYDROCHLORIDE] | – | 0.3 µM | 1 µM | – | – |
| COc1cc(NS(C)(=O)=O)ccc1Nc1c2ccccc2nc2ccccc12 | – | – | – | – | inhibition [23]: Dose-dependent effect |
| Oc1ccc(-c2cc(-c3cccc(Cl)c3)nc3c2oc2ccccc23)cc1 | 95.4% | 1.9 µM | 0.2 µM | 0.9 µM | – |
| Oc1cccc(-c2cc(-c3ccc(Cl)cc3)nc3c2oc2ccccc23)c1 | 87.9% | 2.1 µM | 0.2 µM | 5.7 µM | – |
| Oc1ccccc1-c1cc(-c2ccc(Cl)cc2)c2oc3ccccc3c2n1 | 55.8% | > 50 µM | > 50 µM | > 50 µM | – |
| Oc1cccc(-c2cc(-c3ccccc3Cl)nc3c2oc2ccccc23)c1 | 82.9% | 1.5 µM | 1.6 µM | 4.4 µM | – |
| Oc1ccccc1-c1cc(-c2ccccc2Cl)nc2c1oc1ccccc12 | 85.6% | 3.9 µM | 0.4 µM | 2.8 µM | – |
| Oc1cccc(-c2cc(-c3ccc(Cl)cc3)c3oc4ccccc4c3n2)c1 | inactive | 2 µM | > 50 µM | 11.1 µM | – |
| Oc1ccccc1-c1cc(-c2cccc(Cl)c2)c2oc3ccccc3c2n1 | 4.7% | > 50 µM | > 50 µM | > 50 µM | – |
